# From ChEMBL document CHEMBL1126205, “Novel spirosuccinimides with incorporated isoindolone and benzisothiazole 1,1-dioxide moieties as aldose reductase inhibitors and antihyperglycemic agents” (1992)
# Where “and” joins values, the source holds several entries; their conditions need not be identical. Identical values can stand only once. Calls of active or inactive are those of the source. The calls are words filed in the database; no cut-off is given here.
# Legend:
# Rattus norvegicus [1] = assay: In vivo galactitol inhibitory activity measured by its ability to inhibit galactitol accumulation in sciatic nerve at 46 mg/Kg/day; NS=Not significant (% Inhibition); type: functional, organism-based
# Method in brief: (§1)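 Rats (n = 6) fed 20% galactose for 4 days, with compound given in the diet at the stated daily dose. Galactitol accumulation was measured in lens, sciatic nerve and diaphragm, and % inhibition was taken versus the nontreated group. Means are from three to eight drug-treated tissue samples. Dunnett's multiple comparison test was applied, with p > 0.05 reported as not significant.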
# Rattus norvegicus [2] = assay: In vivo galactitol inhibitory activity measured by its ability to inhibit galactitol accumulation in lens at 46 mg/Kg/day; type: functional; settings: Lens of camera-type eye
# Method in brief: (§2)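 Rats (n = 6) fed 20% galactose for 4 days, with compound given in the diet at the stated mg/kg per day. Galactitol accumulation in lens, sciatic nerve or diaphragm is scored as percent inhibition versus the non-treated group, as means of 3–8 drug-treated tissue samples. Dunnett's multiple comparison test applies; NS means p > 0.05.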
# Rattus norvegicus [3] = assay: In vivo galactitol inhibitory activity measured by its ability to inhibit galactitol accumulation in diaphragm at 46 mg/Kg/day; NS=Not significant (% Inhibition); type: functional, organism-based; method in brief: as §2
# [4] = target: Aldo-keto reductase family 1 member B1 (Bos taurus) (UniProt P16116); assay: In vitro aldose reductase inhibitory activity measured by NADPH-dependent inhibition of glyceraldehyde reduction in a partially purified bovine lens preparation at 10E-6 M
# Method in brief: (§3)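 Aldose reductase partially purified from bovine lens. Inhibition of NADPH-dependent glyceraldehyde reduction is measured at the single stated concentration and reported as percent inhibition, the mean of two determinations.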
# [5] = target: Aldo-keto reductase family 1 member B1 (Bos taurus) (UniProt P16116); assay: In vitro aldose reductase inhibitory activity measured by NADPH-dependent inhibition of glyceraldehyde reduction in a partially purified bovine lens preparation at 10E-7 M; method in brief: as §3
# Mus musculus [6] = assay: Antihyperglycemic activity measured as percent decrease in mice plasma glucose at 100 mg/Kg/day; type: functional
# Method in brief: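 Male db/db (C57BL/KsJ) mice, 4–6 per group, dosed at 100 mg/kg per day. Plasma glucose of the drug-treated group is expressed as percent decrease relative to a vehicle-treated control group. Values are mean ± SE, with p < 0.05 marked.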
# Rattus norvegicus [7] = assay: In vivo galactitol inhibitory activity measured by its ability to inhibit galactitol accumulation in sciatic nerve at 6 mg/Kg/day; type: functional; method in brief: as §1
# Rattus norvegicus [8] = assay: In vivo galactitol inhibitory activity measured by its ability to inhibit galactitol accumulation in sciatic nerve at 9 mg/Kg/day; type: functional; method in brief: as §1
# Rattus norvegicus [9] = assay: In vivo galactitol inhibitory activity measured by its ability to inhibit galactitol accumulation in sciatic nerve at 3 mg/Kg/day; NS=Not significant (% Inhibition); type: functional, organism-based; method in brief: as §1
# Rattus norvegicus [10] = assay: In vivo galactitol inhibitory activity measured by its ability to inhibit galactitol accumulation in lens at 9 mg/Kg/day; NS=Not significant (% Inhibition); type: functional, organism-based; settings: Lens of camera-type eye; method in brief: as §1
# Rattus norvegicus [11] = assay: In vivo galactitol inhibitory activity measured by its ability to inhibit galactitol accumulation in lens at 6 mg/Kg/day; NS=Not significant (% Inhibition); type: functional, organism-based; settings: Lens of camera-type eye; method in brief: as §2
# Rattus norvegicus [12] = assay: In vivo galactitol inhibitory activity measured by its ability to inhibit galactitol accumulation in diaphragm at 3 mg/Kg/day; type: functional; method in brief: as §2
# Rattus norvegicus [13] = assay: In vivo galactitol inhibitory activity measured by its ability to inhibit galactitol accumulation in diaphragm at 6 mg/Kg/day; type: functional; method in brief: as §2
# Rattus norvegicus [14] = assay: In vivo galactitol inhibitory activity measured by its ability to inhibit galactitol accumulation in diaphragm at 9 mg/Kg/day; type: functional; method in brief: as §2
# Rattus norvegicus [15] = assay: In vivo galactitol inhibitory activity measured by its ability to inhibit galactitol accumulation in lens at 3 mg/Kg/day; NS=Not significant (% Inhibition); type: functional, organism-based; settings: Lens of camera-type eye; method in brief: as §2
# Rattus norvegicus [16] = assay: In vivo galactitol inhibitory activity measured by its ability to inhibit galactitol accumulation in sciatic nerve at 32 mg/Kg/day; type: functional; method in brief: as §1
# Rattus norvegicus [17] = assay: In vivo galactitol inhibitory activity measured by its ability to inhibit galactitol accumulation in lens at 32 mg/Kg/day; type: functional; settings: Lens of camera-type eye; method in brief: as §2
# Rattus norvegicus [18] = assay: In vivo galactitol inhibitory activity measured by its ability to inhibit galactitol accumulation in sciatic nerve at 6 mg/Kg/day; NS=Not significant (% Inhibition); type: functional, organism-based; method in brief: as §1
# Rattus norvegicus [19] = assay: In vivo galactitol inhibitory activity measured by its ability to inhibit galactitol accumulation in sciatic nerve at 10 mg/Kg/day; type: functional; method in brief: as §1
# Rattus norvegicus [20] = assay: In vivo galactitol inhibitory activity measured by its ability to inhibit galactitol accumulation in lens at 6 mg/Kg/day; type: functional, Lens of camera-type eye; method in brief: as §2
# Rattus norvegicus [21] = assay: In vivo galactitol inhibitory activity measured by its ability to inhibit galactitol accumulation in diaphragm at 10 mg/Kg/day; type: functional; method in brief: as §2
# Rattus norvegicus [22] = assay: In vivo galactitol inhibitory activity measured by its ability to inhibit galactitol accumulation in lens at 10 mg/Kg/day; NS=Not significant (% Inhibition); type: functional; settings: Lens of camera-type eye; method in brief: as §2
# Rattus norvegicus [23] = assay: In vivo galactitol inhibitory activity measured by its ability to inhibit galactitol accumulation in lens at 3 mg/Kg/day; NS=Not significant; type: functional, organism-based; settings: Lens of camera-type eye; method in brief: as §2
# Rattus norvegicus [24] = assay: In vivo galactitol inhibitory activity measured by its ability to inhibit galactitol accumulation in lens at 79 mg/Kg/day; type: functional; settings: Lens of camera-type eye; method in brief: as §1
# Rattus norvegicus [25] = assay: In vivo galactitol inhibitory activity measured by its ability to inhibit galactitol accumulation in diaphragm at 79 mg/Kg/day; type: functional; method in brief: as §2
# Rattus norvegicus [26] = assay: In vivo galactitol inhibitory activity measured by its ability to inhibit galactitol accumulation in lens at 25 mg/Kg/day; type: functional, Lens of camera-type eye; method in brief: as §2
# Rattus norvegicus [27] = assay: In vivo galactitol inhibitory activity measured by its ability to inhibit galactitol accumulation in lens at 53 mg/Kg/day; type: functional, Lens of camera-type eye; method in brief: as §2
# Rattus norvegicus [28] = assay: In vivo galactitol inhibitory activity measured by its ability to inhibit galactitol accumulation in sciatic nerve at 79 mg/Kg/day; type: functional; method in brief: as §1
# Rattus norvegicus [29] = assay: In vivo galactitol inhibitory activity measured by its ability to inhibit galactitol accumulation in sciatic nerve at 97 mg/kg/day; type: functional; method in brief: as §1
# Rattus norvegicus [30] = assay: In vivo galactitol inhibitory activity measured by its ability to inhibit galactitol accumulation in lens at 97 mg/Kg/day; NS=Not significant (% Inhibition); type: functional, organism-based; settings: Lens of camera-type eye; method in brief: as §1
# Rattus norvegicus [31] = assay: In vivo galactitol inhibitory activity measured by its ability to inhibit galactitol accumulation in diaphragm at 97 mg/kg/day; type: functional; method in brief: as §2
# Rattus norvegicus [32] = assay: In vivo galactitol inhibitory activity measured by its ability to inhibit galactitol accumulation in sciatic nerve at 9 mg/Kg/day; NS=Not significant (% Inhibition); type: functional, organism-based; method in brief: as §1
# Rattus norvegicus [33] = assay: In vivo galactitol inhibitory activity measured by its ability to inhibit galactitol accumulation in sciatic nerve at 3 mg/Kg/day; type: functional; method in brief: as §1
# Rattus norvegicus [34] = assay: In vivo galactitol inhibitory activity measured by its ability to inhibit galactitol accumulation in diaphragm at 3 mg/Kg/day; NS=Not significant (% Inhibition); type: functional, organism-based; method in brief: as §2
# Rattus norvegicus [35] = assay: In vivo galactitol inhibitory activity measured by its ability to inhibit galactitol accumulation in diaphragm at 6 mg/Kg/day; NS=Not significant (% Inhibition); type: functional, organism-based; method in brief: as §2
# Rattus norvegicus [36] = assay: In vivo galactitol inhibitory activity measured by its ability to inhibit galactitol accumulation in diaphragm at 9 mg/Kg/day; NS=Not significant (% Inhibition); type: functional, organism-based; method in brief: as §2
# Mus musculus [37] = assay: Antihyperglycemic activity was determined by measuring percent decrease in plasma glucose at 1 mg/kg/day; type: functional
# Mus musculus [38] = assay: Antihyperglycemic activity was determined by measuring percent decrease in plasma glucose at 5 mg/kg/day; type: functional
# Rattus norvegicus [39] = assay: In vivo galactitol inhibitory activity measured by its ability to inhibit galactitol accumulation in sciatic nerve at 4 mg/Kg/day; type: functional; method in brief: as §1
# Rattus norvegicus [40] = assay: In vivo galactitol inhibitory activity measured by its ability to inhibit galactitol accumulation in lens at 4 mg/Kg/day; type: functional; settings: Lens of camera-type eye; method in brief: as §2
# Rattus norvegicus [41] = assay: In vivo galactitol inhibitory activity measured by its ability to inhibit galactitol accumulation in diaphragm at 4 mg/Kg/day; type: functional; method in brief: as §2
smiles,measurement,setting,value
O=C(O)CN1C(=O)c2ccccc2C12CC(=O)NC2=O (stereo unspecified),inhibition,Rattus norvegicus [1],inactive
same,inhibition in vivo at 46 mg/kg/day,Rattus norvegicus [2],17%
same,inhibition,Rattus norvegicus [3],inactive
CN1C(=O)c2cc(-c3ccccc3)ccc2C12CC(=O)NC2=O (stereo unspecified),inhibition,[4],81%
same,inhibition,[5],37%
same,Decrease,Mus musculus [6],<15%
same,inhibition in vivo at 6 mg/kg/day,Rattus norvegicus [7],27%
same,inhibition in vivo at 9 mg/kg/day,Rattus norvegicus [8],34%
same,inhibition,Rattus norvegicus [9],inactive
same,inhibition,Rattus norvegicus [10],inactive
same,inhibition,Rattus norvegicus [11],inactive
same,inhibition in vivo at 3 mg/kg/day,Rattus norvegicus [12],29%
same,inhibition in vivo at 6 mg/kg/day,Rattus norvegicus [13],43%
same,inhibition in vivo at 9 mg/kg/day,Rattus norvegicus [14],55%
same,inhibition,Rattus norvegicus [15],inactive
CN1C(=O)c2cccc(Cl)c2C12CC(=O)NC2=O (stereo unspecified),inhibition,[4],57%
same,inhibition,[5],19%
same,inhibition in vivo at 32 mg/kg/day,Rattus norvegicus [16],32%
same,inhibition in vivo at 32 mg/kg/day,Rattus norvegicus [17],13%
Cc1cccc2c1C(=O)N(C)C21CC(=O)NC1=O (stereo unspecified),inhibition,[4],59%
same,inhibition,[5],11%
same,inhibition,Rattus norvegicus [18],inactive
same,inhibition,Rattus norvegicus [9],inactive
same,Inhibition,Rattus norvegicus [19],50%
same,inhibition in vivo at 10 mg/kg/day,"Rattus norvegicus [19]; Rattus norvegicus, Sciatic nerve",63%
same,inhibition in vivo at 6 mg/kg/day,"Rattus norvegicus [20]; Rattus norvegicus, Lens of camera-type eye",28%
same,inhibition in vivo at 10 mg/kg/day,Rattus norvegicus [21],69%
same,inhibition in vivo at 3 mg/kg/day,Rattus norvegicus [12],37%
same,inhibition in vivo at 6 mg/kg/day,Rattus norvegicus [13],57%
same,inhibition in vivo at 10 mg/kg/day,Rattus norvegicus [22],29%
same,inhibition,Rattus norvegicus [23],inactive
CN1C(=O)c2ccc(Cl)cc2C12CC(=O)NC2=O (stereo in doubt; 32),Decrease,Mus musculus [6],<15%
same,Inhibition,Rattus norvegicus [20],28% and 53%
same,inhibition in vivo at 79 mg/kg/day,Rattus norvegicus [24],81%
same,inhibition in vivo at 79 mg/kg/day,Rattus norvegicus [25],92%
same,Inhibition,Rattus norvegicus [26],51% and 84% and 81%
same,Inhibition,Rattus norvegicus [27],69% and 92% and 90%
same,inhibition in vivo at 79 mg/kg/day,Rattus norvegicus [28],80%
O=C1CC2(C(=O)N1)c1cc(Cl)ccc1C(=O)N2Cc1ccc(Br)cc1F (stereo unspecified),inhibition,[4],70%
same,inhibition,[5],13%
same,Decrease,Mus musculus [6],<15%
same,inhibition in vivo at 97 mg/kg/day,Rattus norvegicus [29],24%
same,inhibition,Rattus norvegicus [30],inactive
same,inhibition in vivo at 97 mg/kg/day,Rattus norvegicus [31],30%
CN1C(=O)c2c(Cl)cccc2C12CC(=O)NC2=O (stereo unspecified),inhibition,[4],65%
same,inhibition,[5],29%
same,Decrease,Mus musculus [6],<15%
same,inhibition,Rattus norvegicus [18],inactive
same,inhibition,Rattus norvegicus [32],inactive
same,inhibition in vivo at 3 mg/kg/day,Rattus norvegicus [33],21%
same,inhibition,Rattus norvegicus [10],inactive
same,inhibition,Rattus norvegicus [11],inactive
same,inhibition,Rattus norvegicus [34],inactive
same,inhibition,Rattus norvegicus [35],inactive
same,inhibition,Rattus norvegicus [36],inactive
same,inhibition,Rattus norvegicus [15],inactive
Cc1oc(-c2ccccc2)nc1CCOc1ccc(CC2SC(=O)NC2=O)cc1 (stereo unspecified),Decrease,Mus musculus [37],40%
same,Decrease,Mus musculus [38],52%
O=C1NC(=O)[C@@]2(CCOc3ccc(F)cc32)N1 [SORBINIL],inhibition in vivo at 4 mg/kg/day,Rattus norvegicus [39],55%
same,inhibition in vivo at 4 mg/kg/day,Rattus norvegicus [40],20%
same,inhibition in vivo at 4 mg/kg/day,Rattus norvegicus [41],69%
